Test results: ChEMBL document CHEMBL4184148 (Bioorg Med Chem Lett, 2017)

Columns and labels:
Aurora kinase B [1] = molecular target: T1, Aurora kinase B (Homo sapiens, UniProt Q96GD4); test: Inhibition of recombinant full length His-tagged human Aurora B expressed in baculovirus expression system by Z'LYTE assay
Summary of the method: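 Z'LYTE biochemical kinase assay run at the Km ATP concentration for each kinase. IC50 was determined and reported ± standard error.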

[2] = Half life in mouse hepatic microsomes at 1 mg/ml; type: ADME, Liver, microsome
[3] = molecular target: Activin receptor type-1-like (Homo sapiens) (UniProt P37023); test: Binding affinity to wild-type human ACVRL1 (L164 to Q503 residues) expressed in Escherichia coli BL21 at 1 uM by Kinomescan method relative to control
[4] = molecular target: 5'-AMP-activated protein kinase catalytic subunit alpha-1 (Homo sapiens) (UniProt Q13131); test: Binding affinity to wild-type human partial length AMPK alpha1 (M1 to E306 residues) expressed in Escherichia coli BL21 at 1 uM by Kinomescan method relative to control
Summary of the method: (§1)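 Kinome-wide competition binding panel run by an outside provider, with each compound tested at a single concentration. Activity is read against the kinase panel.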

Aurora kinase B [5] = molecular target: T1, Aurora kinase B; test: Binding affinity to wild-type human partial length AURKB (D25 to A303 residues) expressed in HEK293 cells at 1 uM by Kinomescan method relative to control; type: cell-based
[6] = molecular target: Cyclin-dependent kinase 13 (Homo sapiens) (UniProt Q14004); test: Binding affinity to wild-type human partial length CDC2L5 (H675 to S1054 residues) expressed in HEK293 cells at 1 uM by Kinomescan method relative to control; type: cell-based
[7] = molecular target: Serine/threonine-protein kinase 17B (Homo sapiens) (UniProt O94768); test: Binding affinity to wild-type human full length DRAK2 (M1 to C372 residues) expressed in Escherichia coli BL21 at 1 uM by Kinomescan method relative to control
Summary of the method: (§2)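 Run as one kinome-wide competition binding panel with each compound at a single fixed concentration. Results were plotted as a kinome-wide selectivity map.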

[8] = system: Epidermal growth factor receptor (Homo sapiens), P00533 [UNDEFINED MUTATION]; test: Binding affinity to human partial length EGFR L747-E749del/A750P mutant expressed in Escherichia coli BL21 at 1 uM by Kinomescan method relative to control
[9] = molecular target: Ephrin type-A receptor 8 (Homo sapiens) (UniProt P29322); test: Binding affinity to wild-type human partial length EPHA8 (Q608 to C920 residues) expressed in Escherichia coli BL21 at 1 uM by Kinomescan method relative to control
[10] = molecular target: LIM domain kinase 1 (Homo sapiens) (UniProt P53667); test: Binding affinity to wild-type human full length LIMK1 (M1 to D647 residues) expressed in Escherichia coli BL21 at 1 uM by Kinomescan method relative to control; summary of the method: as §2
[11] = molecular target: Tyrosine-protein kinase Lyn (Homo sapiens) (UniProt P07948); test: Binding affinity to wild-type human partial length LYN (C219 to Q511 residues) expressed in Escherichia coli BL21 at 1 uM by Kinomescan method relative to control
[12] = molecular target: Macrophage-stimulating protein receptor (Homo sapiens) (UniProt Q04912); test: Binding affinity to wild-type human partial length MST1R (I1057 to L1363 residues) expressed in Escherichia coli BL21 at 1 uM by Kinomescan method relative to control
[13] = molecular target: Serine/threonine-protein kinase Nek2 (Homo sapiens) (UniProt P51955); test: Binding affinity to wild-type human partial length NEK2 (M1 to K309 residues) expressed in Escherichia coli BL21 at 1 uM by Kinomescan method relative to control
[14] = molecular target: Serine/threonine-protein kinase Nek7 (Homo sapiens) (UniProt Q8TDX7); test: Binding affinity to wild-type human full length NEK7 (M1 to S302 residues) expressed in Escherichia coli BL21 at 1 uM by Kinomescan method relative to control; summary of the method: as §1
[15] = molecular target: Phosphatidylinositol 4,5-bisphosphate 3-kinase catalytic subunit alpha isoform (Homo sapiens) (UniProt P42336); test: Binding affinity to wild-type human partial length PIK3CA (R108 to N1068 residues) expressed in HEK293 cells at 1 uM by Kinomescan method relative to control; type: cell-based
[16] = molecular target: Phosphatidylinositol 4-phosphate 5-kinase type-1 gamma (Homo sapiens) (UniProt O60331); test: Binding affinity to wild-type human partial length PIP5K1C (M1 to T668 residues) expressed in HEK293 cells at 1 uM by Kinomescan method relative to control; type: cell-based
[17] = molecular target: cAMP-dependent protein kinase catalytic subunit alpha (Homo sapiens) (UniProt P17612); test: Binding affinity to wild-type human partial length PKAC-alpha (G10 to F351 residues) expressed in Escherichia coli BL21 at 1 uM by Kinomescan method relative to control
[18] = molecular target: Protein kinase C eta type (Homo sapiens) (UniProt P24723); test: Binding affinity to wild-type human partial length PRKCH (S324 to P683 residues) expressed in Escherichia coli BL21 at 1 uM by Kinomescan method relative to control
[19] = molecular target: Protein kinase C theta type (Homo sapiens) (UniProt Q04759); test: Binding affinity to wild-type human partial length PRKCQ (L350 to S706 residues) expressed in Escherichia coli BL21 at 1 uM by Kinomescan method relative to control
[20] = molecular target: cGMP-dependent protein kinase 1 (Homo sapiens) (UniProt Q13976); test: Binding affinity to wild-type human partial length PRKG1 (L339 to F686 residues) expressed in Escherichia coli BL21 at 1 uM by Kinomescan method relative to control
[21] = molecular target: Dual serine/threonine and tyrosine protein kinase (Homo sapiens) (UniProt Q6XUX3); test: Binding affinity to wild-type human full length RIPK5 (M1 to T929 residues) expressed in HEK293 cells at 1 uM by Kinomescan method relative to control; type: cell-based
[22] = molecular target: Ribosomal protein S6 kinase alpha-3 (Homo sapiens) (UniProt P51812); test: Binding affinity to wild-type human partial length C-terminal RSK3 kinase domain 2 (V403 to K700 residues) expressed in Escherichia coli BL21 at 1 uM by Kinomescan method relative to control
[23] = molecular target: Uncharacterized serine/threonine-protein kinase SBK3 (Homo sapiens) (UniProt P0C264); test: Binding affinity to wild-type human partial length SgK110 (L22 to R329 residues) expressed in Escherichia coli BL21 at 1 uM by Kinomescan method relative to control
[24] = molecular target: SNF-related serine/threonine-protein kinase (Homo sapiens) (UniProt Q9NRH2); test: Binding affinity to wild-type human partial length SNRK (M1 to E339 residues) expressed in HEK293 cells at 1 uM by Kinomescan method relative to control; type: cell-based
[25] = molecular target: Wee1-like protein kinase 2 (Homo sapiens) (UniProt P0C1S8); test: Binding affinity to wild-type human partial length WEE2 (M204 to K492 residues) expressed in Escherichia coli BL21 at 1 uM by Kinomescan method relative to control
[26] = molecular target: Serine/threonine-protein kinase WNK4 (Homo sapiens) (UniProt Q96J92); test: Binding affinity to wild-type human partial length WNK4 (A31 to D461 residues) expressed in HEK293 cells at 1 uM by Kinomescan method relative to control; type: cell-based

T1 sequence (Q96GD4 whole entry): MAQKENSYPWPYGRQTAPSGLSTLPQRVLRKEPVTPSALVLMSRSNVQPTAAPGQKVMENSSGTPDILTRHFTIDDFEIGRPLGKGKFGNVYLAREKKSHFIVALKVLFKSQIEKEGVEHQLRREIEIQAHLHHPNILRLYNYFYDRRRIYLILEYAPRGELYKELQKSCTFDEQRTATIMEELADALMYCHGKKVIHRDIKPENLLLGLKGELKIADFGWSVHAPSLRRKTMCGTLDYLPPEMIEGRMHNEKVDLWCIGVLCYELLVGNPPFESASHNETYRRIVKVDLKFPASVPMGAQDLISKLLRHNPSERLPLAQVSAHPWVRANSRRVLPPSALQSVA
Sequence of LIM domain kinase 1 (Homo sapiens) (P53667 whole entry, looked up, the tested form may be a part): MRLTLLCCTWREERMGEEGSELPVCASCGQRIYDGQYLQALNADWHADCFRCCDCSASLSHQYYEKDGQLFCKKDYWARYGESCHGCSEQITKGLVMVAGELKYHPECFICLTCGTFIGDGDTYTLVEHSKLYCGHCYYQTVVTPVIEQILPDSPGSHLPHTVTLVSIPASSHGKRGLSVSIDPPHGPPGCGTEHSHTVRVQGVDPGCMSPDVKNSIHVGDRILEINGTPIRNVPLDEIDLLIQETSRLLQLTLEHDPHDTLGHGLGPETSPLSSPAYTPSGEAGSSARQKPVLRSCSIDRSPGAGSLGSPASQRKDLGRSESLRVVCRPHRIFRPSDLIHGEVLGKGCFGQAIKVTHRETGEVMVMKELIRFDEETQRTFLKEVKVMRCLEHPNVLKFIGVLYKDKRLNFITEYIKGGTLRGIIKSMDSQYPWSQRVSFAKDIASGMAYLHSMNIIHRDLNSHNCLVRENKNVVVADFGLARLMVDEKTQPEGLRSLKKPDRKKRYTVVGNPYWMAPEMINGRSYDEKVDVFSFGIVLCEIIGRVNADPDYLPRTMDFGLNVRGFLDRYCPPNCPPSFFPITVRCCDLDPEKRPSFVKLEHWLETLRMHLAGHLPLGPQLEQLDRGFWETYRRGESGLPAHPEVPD
Sequence of Dual serine/threonine and tyrosine protein kinase (Homo sapiens) (Q6XUX3 whole entry, the tested form may be a part): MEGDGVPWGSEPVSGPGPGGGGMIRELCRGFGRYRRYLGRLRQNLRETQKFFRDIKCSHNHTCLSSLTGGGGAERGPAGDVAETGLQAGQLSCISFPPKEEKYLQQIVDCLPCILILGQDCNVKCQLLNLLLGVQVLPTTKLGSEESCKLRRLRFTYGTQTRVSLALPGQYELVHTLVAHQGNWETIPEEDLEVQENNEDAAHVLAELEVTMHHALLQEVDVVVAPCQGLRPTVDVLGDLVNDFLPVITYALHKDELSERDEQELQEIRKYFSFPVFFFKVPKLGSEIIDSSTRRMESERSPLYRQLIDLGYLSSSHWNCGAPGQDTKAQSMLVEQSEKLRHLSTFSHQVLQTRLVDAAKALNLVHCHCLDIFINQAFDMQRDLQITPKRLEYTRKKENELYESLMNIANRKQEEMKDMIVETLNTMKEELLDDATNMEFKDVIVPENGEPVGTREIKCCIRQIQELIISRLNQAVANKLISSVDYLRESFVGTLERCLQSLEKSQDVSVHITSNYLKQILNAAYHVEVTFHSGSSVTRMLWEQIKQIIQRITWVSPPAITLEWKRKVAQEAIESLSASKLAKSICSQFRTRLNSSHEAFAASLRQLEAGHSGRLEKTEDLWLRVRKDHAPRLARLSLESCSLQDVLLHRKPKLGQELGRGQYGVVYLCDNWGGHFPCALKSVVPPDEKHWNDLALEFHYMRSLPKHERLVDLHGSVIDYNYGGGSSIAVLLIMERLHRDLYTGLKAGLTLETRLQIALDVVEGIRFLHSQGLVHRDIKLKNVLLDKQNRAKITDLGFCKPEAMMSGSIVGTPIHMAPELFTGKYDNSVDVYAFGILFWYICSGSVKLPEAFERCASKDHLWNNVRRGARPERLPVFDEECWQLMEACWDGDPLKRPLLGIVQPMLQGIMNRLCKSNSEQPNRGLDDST
Sequence of Protein kinase C theta type (Homo sapiens) (Q04759 whole entry, looked up, the tested form may be a part): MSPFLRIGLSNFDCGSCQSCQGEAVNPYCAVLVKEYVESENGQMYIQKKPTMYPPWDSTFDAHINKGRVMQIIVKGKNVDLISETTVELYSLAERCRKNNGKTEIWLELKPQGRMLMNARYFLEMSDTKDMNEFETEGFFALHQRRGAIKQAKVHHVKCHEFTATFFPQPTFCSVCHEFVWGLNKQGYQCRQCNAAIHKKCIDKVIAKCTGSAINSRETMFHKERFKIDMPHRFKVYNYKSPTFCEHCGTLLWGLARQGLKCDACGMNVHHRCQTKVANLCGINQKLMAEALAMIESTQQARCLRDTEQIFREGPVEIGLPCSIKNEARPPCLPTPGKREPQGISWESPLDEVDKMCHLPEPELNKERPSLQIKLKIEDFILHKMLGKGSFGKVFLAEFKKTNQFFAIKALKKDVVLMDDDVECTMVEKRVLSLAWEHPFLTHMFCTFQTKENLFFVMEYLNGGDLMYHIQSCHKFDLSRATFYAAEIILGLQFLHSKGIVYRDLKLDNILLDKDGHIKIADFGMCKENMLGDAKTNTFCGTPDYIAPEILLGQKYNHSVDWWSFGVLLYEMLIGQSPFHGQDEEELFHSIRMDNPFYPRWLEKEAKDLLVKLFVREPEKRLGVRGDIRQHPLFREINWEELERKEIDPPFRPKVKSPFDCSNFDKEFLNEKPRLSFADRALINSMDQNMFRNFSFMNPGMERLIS
Sequence of Protein kinase C eta type (Homo sapiens) (P24723 whole entry, the tested form may be a part): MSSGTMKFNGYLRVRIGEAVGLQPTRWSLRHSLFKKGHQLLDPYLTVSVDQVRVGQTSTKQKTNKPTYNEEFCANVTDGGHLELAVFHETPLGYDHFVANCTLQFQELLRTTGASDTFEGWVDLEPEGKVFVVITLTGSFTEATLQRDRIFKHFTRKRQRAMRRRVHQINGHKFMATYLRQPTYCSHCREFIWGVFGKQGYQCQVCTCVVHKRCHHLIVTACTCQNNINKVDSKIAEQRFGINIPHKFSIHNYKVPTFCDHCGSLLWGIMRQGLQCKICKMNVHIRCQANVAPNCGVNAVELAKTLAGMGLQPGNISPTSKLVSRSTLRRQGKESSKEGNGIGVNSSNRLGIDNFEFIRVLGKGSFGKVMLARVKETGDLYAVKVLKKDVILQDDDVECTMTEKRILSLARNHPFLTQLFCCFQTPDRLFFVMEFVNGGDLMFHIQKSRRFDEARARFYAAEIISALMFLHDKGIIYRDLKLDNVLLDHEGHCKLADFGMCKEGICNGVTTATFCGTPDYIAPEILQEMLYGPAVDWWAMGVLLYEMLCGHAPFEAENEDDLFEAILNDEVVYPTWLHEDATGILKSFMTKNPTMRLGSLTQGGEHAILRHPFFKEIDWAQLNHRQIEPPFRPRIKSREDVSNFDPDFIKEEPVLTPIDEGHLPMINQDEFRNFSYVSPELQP
Sequence of Ribosomal protein S6 kinase alpha-3 (Homo sapiens) (P51812 whole entry, the tested form may be a part): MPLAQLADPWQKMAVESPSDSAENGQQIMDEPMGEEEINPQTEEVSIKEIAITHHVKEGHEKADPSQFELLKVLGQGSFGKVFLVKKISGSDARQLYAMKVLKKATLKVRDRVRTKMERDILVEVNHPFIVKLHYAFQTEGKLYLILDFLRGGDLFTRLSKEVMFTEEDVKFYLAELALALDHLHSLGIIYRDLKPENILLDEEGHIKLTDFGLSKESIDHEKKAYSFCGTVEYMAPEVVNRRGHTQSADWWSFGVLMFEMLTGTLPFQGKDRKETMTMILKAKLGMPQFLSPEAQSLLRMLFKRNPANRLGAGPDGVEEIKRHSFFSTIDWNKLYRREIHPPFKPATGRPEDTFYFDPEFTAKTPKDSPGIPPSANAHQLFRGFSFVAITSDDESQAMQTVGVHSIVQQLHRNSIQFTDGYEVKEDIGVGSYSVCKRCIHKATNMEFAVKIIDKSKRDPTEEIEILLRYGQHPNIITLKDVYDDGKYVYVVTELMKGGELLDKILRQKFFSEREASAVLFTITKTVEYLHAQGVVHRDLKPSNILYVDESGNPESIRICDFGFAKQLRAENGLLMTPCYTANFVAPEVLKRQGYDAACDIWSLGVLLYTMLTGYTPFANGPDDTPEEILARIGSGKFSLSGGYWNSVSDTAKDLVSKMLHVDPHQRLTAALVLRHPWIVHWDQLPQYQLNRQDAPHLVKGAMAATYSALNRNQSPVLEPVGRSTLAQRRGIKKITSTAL
Sequence of Tyrosine-protein kinase Lyn (Homo sapiens) (P07948 2-512 limits assumed): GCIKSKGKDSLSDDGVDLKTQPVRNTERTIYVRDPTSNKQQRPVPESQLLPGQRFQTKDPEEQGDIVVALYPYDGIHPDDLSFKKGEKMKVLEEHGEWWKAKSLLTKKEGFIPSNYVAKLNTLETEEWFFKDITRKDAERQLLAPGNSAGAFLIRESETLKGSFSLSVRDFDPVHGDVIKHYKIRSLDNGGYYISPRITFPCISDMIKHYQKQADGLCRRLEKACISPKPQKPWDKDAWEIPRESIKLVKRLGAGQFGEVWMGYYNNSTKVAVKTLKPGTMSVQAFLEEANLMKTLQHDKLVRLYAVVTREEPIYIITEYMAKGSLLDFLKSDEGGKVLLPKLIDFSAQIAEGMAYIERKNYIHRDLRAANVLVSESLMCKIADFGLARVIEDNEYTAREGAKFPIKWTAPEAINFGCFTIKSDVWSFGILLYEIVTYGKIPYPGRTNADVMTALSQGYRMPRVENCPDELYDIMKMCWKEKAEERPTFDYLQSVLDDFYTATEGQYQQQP
Sequence of Serine/threonine-protein kinase 17B (Homo sapiens) (O94768 whole entry, the tested form may be a part): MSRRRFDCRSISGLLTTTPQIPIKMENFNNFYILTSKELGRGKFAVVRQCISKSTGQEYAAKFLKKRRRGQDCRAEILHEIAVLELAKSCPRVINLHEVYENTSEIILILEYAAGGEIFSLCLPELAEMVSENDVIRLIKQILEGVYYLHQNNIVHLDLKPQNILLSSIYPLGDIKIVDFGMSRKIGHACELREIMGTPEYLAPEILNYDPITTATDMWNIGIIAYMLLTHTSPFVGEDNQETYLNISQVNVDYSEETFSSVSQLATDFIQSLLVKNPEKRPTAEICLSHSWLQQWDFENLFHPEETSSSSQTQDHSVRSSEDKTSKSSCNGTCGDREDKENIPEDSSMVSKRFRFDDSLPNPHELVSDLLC

Row | SMILES | IC50 (Aurora kinase B [1]) [nM] | t1/2 [2] [min] | Activity [3] [%] | Activity [4] [%] | Activity (Aurora kinase B [5]) [%] | Activity [6] [%] | Activity [7] [%] | Activity [8] [%] | Activity [9] [%] | Activity [10] [%] | Activity [11] [%] | Activity [12] [%] | Activity [13] [%] | Activity [14] [%] | Activity [15] [%] | Activity [16] [%] | Activity [17] [%] | Activity [18] [%] | Activity [19] [%] | Activity [20] [%] | other results
1 | CCC(=O)Nc1ccc(C(=O)Nc2ccc(Nc3ncc4c(n3)N(C)c3ccc(C)cc3C(=O)N4C)cc2)cc1 | 41 | 2.9 | 90 | 64 | 1.9 | 100 | 100 | 48 | 80 | 70 | 97 | 85 | 100 | 95 | 87 | 88 | 87 | 100 | 99 | 100 | Activity [21]: 68%; Activity [22]: 85%; Activity [23]: 70%; Activity [24]: 75%; Activity [25]: 97%; Activity [26]: 85%
2 | C=CC(=O)Nc1ccc(C(=O)Nc2ccc(Nc3ncc4c(n3)N(C)c3ccc(C)cc3C(=O)N4C)cc2)cc1 | 29 | 7.5 | 92 | 70 | 1.8 | 99 | 87 | 76 | 91 | 100 | 97 | 82 | 99 | 100 | 76 | 98 | 100 | 100 | 96 | 100 | Activity [21]: 96%; Activity [22]: 100%; Activity [23]: 93%; Activity [24]: 100%; Activity [25]: 100%; Activity [26]: 99%
